Blank lines part the entries; values can stand above or below the compound they belong to.
Key:
HT-29 = experiment: In vitro cytotoxic potency against HT-29 (human colon adenocarcinoma) cell line.; type: functional, cell-based
Calf thymus DNA = experiment: CT-DNA binding required to produce a 50% drop in fluorescence of DNA-bound ethidium.; type: nucleic-acid assay; conditions: Bos taurus
Outline: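 Ethidium displacement from calf thymus DNA in 10 mM Na2HPO4, 10 mM NaH2PO4, 1 mM EDTA, pH 7.0, containing 1.26 μM ethidium bromide and 1 μM CT-DNA. Drug added serially from ~5 mM DMSO stock; 20 °C; fluorescence excitation 546 nm, emission 595 nm. C50 = drug concentration lowering DNA-bound ethidium fluorescence by 50%, mean of three determinations.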

OVCAR-4 [1] = experiment: Percent growth of NCI cell line, ovarian: OVCAR-4 exposed for 48 hr at 10e-6 concentration; type: functional, Homo sapiens
Outline: (§1)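 NCI panel cell lines exposed 48 h to 10^-8, 10^-6 and 10^-4 M drug; read-out is percent growth at each concentration.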

MCF7 [2] = experiment: Percent growth of NCI cell line, breast: MCF-7 exposed for 48 hr at 10e-4 concentration; type: functional, Homo sapiens; outline: as §1
786-0 [3] = experiment: Percent growth of NCI cell line, renal: 786-0 exposed for 48 hr at 10e-6 concentration; type: functional, Homo sapiens; outline: as §1
DU-145 [4] = experiment: Percent growth of NCI cell line, prostate: DU-145 exposed for 48 hr at 10e-6 concentration; type: functional, Homo sapiens; outline: as §1
DU-145 [5] = experiment: Percent growth of NCI cell line, prostate: DU-145 exposed for 48 hr at 10e-4 concentration; type: functional, Homo sapiens; outline: as §1
MCF7 [6] = experiment: Percent growth of NCI cell line, breast: MCF-7 exposed for 48 hr at 10e-6 concentration; type: functional, Homo sapiens; outline: as §1
OVCAR-4 [7] = experiment: Percent growth of NCI cell line, ovarian: OVCAR-4 exposed for 48 hr at 10e-4 concentration; type: functional, Homo sapiens; outline: as §1
NCI-H460 [8] = experiment: Percent growth of NCI cell line, lung-nsc: NCI-H460 exposed for 48 hr at 10e-4 concentration; type: functional, Homo sapiens; outline: as §1
HCT-15 [9] = experiment: Percent growth of NCI cell line, colon: HCT-15 exposed for 48 hr at 10e-6 concentration; type: functional, Homo sapiens; outline: as §1
HCT-15 [10] = experiment: Percent growth of NCI cell line, colon: HCT-15 exposed for 48 hr at 10e-4 concentration; type: functional, Homo sapiens; outline: as §1
[11] = Percent growth of NCI cell line, leucemia K562 exposed for 48 hr at 10e-6 concentration; type: functional, Homo sapiens; outline: as §1
LOX IMVI [12] = experiment: Percent growth of NCI cell line, melanoma: LOX IMVI exposed for 48 hr at 10e-8 concentration; type: functional, Homo sapiens; outline: as §1
786-0 [13] = experiment: Percent growth of NCI cell line, renal: 786-0 exposed for 48 hr at 10e-8 concentration; type: functional, Homo sapiens; outline: as §1
LoVo [14] = experiment: Cytotoxicity activity on LoVo human adenocarcinoma cell line after 1 hr of drug exposure; type: functional, cell-based
Outline: (§2)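 LoVo (sensitive) and LoVo/Dx (resistant) human colon adenocarcinoma cells seeded at 2.5 × 10^5 cells/mL medium; drug solutions added to culture. IC50 = drug concentration inhibiting cell growth by 50%, assays in triplicate.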

OVCAR-4 [15] = experiment: Percent growth of NCI cell line, ovarian: OVCAR-4 exposed for 48 hr at 10e-8 concentration; type: functional, Homo sapiens; outline: as §1
786-0 [16] = experiment: Percent growth of NCI cell line, renal: 786-0 exposed for 48 hr at 10e-4 concentration; type: functional, Homo sapiens; outline: as §1
LoVo [17] = experiment: Cytotoxicity activity on LoVo/Dx human adenocarcinoma cell line after 144 hr of drug exposure; type: functional, cell-based
Outline: (§3)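 LoVo (sensitive) and LoVo/Dx (resistant) human colon adenocarcinoma cells seeded at 2.5 × 10^5 cells/mL medium; drug solutions added to culture.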

LoVo [18] = experiment: Cytotoxicity activity on LoVo/Dx human adenocarcinoma cell line after 1 hr of drug exposure; type: functional, cell-based; outline: as §2
DU-145 [19] = experiment: Percent growth of NCI cell line, prostate: DU-145 exposed for 48 hr at 10e-8 concentration; type: functional, Homo sapiens; outline: as §1
SNB-19 [20] = experiment: Percent growth of NCI cell line, CNS: SNB-19 exposed for 48 hr at 10e-6 concentration; type: functional, Homo sapiens; outline: as §1
HCT-15 [21] = experiment: Percent growth of NCI cell line, colon: HCT-15 exposed for 48 hr at 10e-8 concentration; type: functional, Homo sapiens; outline: as §1
MCF7 [22] = experiment: Percent growth of NCI cell line, breast: MCF-7 exposed for 48 hr at 10e-8 concentration; type: functional, Homo sapiens; outline: as §1
LoVo [23] = experiment: Cytotoxicity activity on LoVo human adenocarcinoma cell line after 144 hr of drug exposure; type: functional, cell-based; outline: as §3
LOX IMVI [24] = experiment: Percent growth of NCI cell line, melanoma: LOX IMVI exposed for 48 hr at 10e-6 concentration; type: functional, Homo sapiens; outline: as §1
NCI-H460 [25] = experiment: Percent growth of NCI cell line, lung-nsc: NCI-H460 exposed for 48 hr at 10e-8 concentration; type: functional, Homo sapiens; outline: as §1
[26] = Percent growth of NCI cell line, leucemia K562 exposed for 48 hr at 10e-8 concentration; type: functional, Homo sapiens; outline: as §1
SNB-19 [27] = experiment: Percent growth of NCI cell line, CNS: SNB-19 exposed for 48 hr at 10e-4 concentration; type: functional, Homo sapiens; outline: as §1
NCI-H460 [28] = experiment: Percent growth of NCI cell line, lung-nsc: NCI-H460 exposed for 48 hr at 10e-6 concentration; type: functional, Homo sapiens; outline: as §1
SNB-19 [29] = experiment: Percent growth of NCI cell line, CNS: SNB-19 exposed for 48 hr at 10e-8 concentration; type: functional, Homo sapiens; outline: as §1
LOX IMVI [30] = experiment: Percent growth of NCI cell line, melanoma: LOX IMVI exposed for 48 hr at 10e-4 concentration; type: functional, Homo sapiens; outline: as §1
[31] = Percent growth of NCI cell line, leucemia K562 exposed for 48 hr at 10e-4 concentration; type: functional, Homo sapiens; outline: as §1

Structure (SMILES): CN(C)CCCn1c(=O)c2ccc3c4c(nn3CCCN(C)C)c3ccccc3n(c1=O)c24
IC50 (HT-29): 0.135 µM
C50 (Calf thymus DNA): 0.56 µM

Structure (SMILES): CN(C)CCCn1nc2c3cc(O)ccc3n3c(=O)n(CCN(C)C)c(=O)c4ccc1c2c43
IC50 (HT-29): 0.061 µM
C50 (Calf thymus DNA): 0.0066 µM

Structure (SMILES): CCN(CC)CCn1c(=O)c2ccc3c4c(nn3CCN(CC)CC)c3ccccc3n(c1=O)c24
IC50 (HT-29): 0.029 µM
C50 (Calf thymus DNA): 0.051 µM

Structure (SMILES): O=C1c2c(O)ccc(O)c2C(=O)c2c(NCCNCCO)ccc(NCCNCCO)c21
C50 (Calf thymus DNA): 0.037 µM

Structure (SMILES): CN(C)CCn1c(=O)c2ccc3c4c(nn3CCN3CCCCC3)c3ccccc3n(c1=O)c24
IC50 (HT-29): 0.0041 µM
C50 (Calf thymus DNA): 0.05 µM

Structure (SMILES): CN(C)CCn1c(=O)c2ccc3c4c(nn3CCN3CCCC3)c3ccccc3n(c1=O)c24
IC50 (HT-29): 0.0092 µM
C50 (Calf thymus DNA): 0.049 µM

Further lines, with some results ahead:

C50 (Calf thymus DNA): 0.12 µM
Structure (SMILES): CN(C)CCCn1nc2c3ccccc3n3c(=O)n(CCN(C)C)c(=O)c4ccc1c2c43
IC50 (HT-29): 0.068 µM

C50 (Calf thymus DNA): 0.006 µM
Structure (SMILES): CN(C)CCn1c(=O)c2ccc3c4c(nn3CCN3CCCCC3)c3cc(N)ccc3n(c1=O)c24
IC50 (HT-29): 0.00017 µM

C50 (Calf thymus DNA): 0.01 µM
Structure (SMILES): CN(C)CCn1c(=O)c2ccc3c4c(nn3CCN3CCCCC3)c3cc([N+](=O)[O-])ccc3n(c1=O)c24
IC50 (HT-29): 0.00021 µM

C50 (Calf thymus DNA): 0.056 µM
Structure (SMILES): CN(C)CCn1c(=O)c2ccc3c4c(nn3CCN(C)C)c3cc(O)ccc3n(c1=O)c24
Growth (OVCAR-4 [1]): -19%
Growth (MCF7 [2]): -64%
Growth (786-0 [3]): -11%
Growth (DU-145 [4]): 0%
Growth (DU-145 [5]): -50%
Growth (MCF7 [6]): -17%
Growth (OVCAR-4 [7]): -60%
Growth (NCI-H460 [8]): -74%
Growth (HCT-15 [9]): 21%
Growth (HCT-15 [10]): -68%
Growth [11]: 7%
IC50 (HT-29): 0.039 µM
Growth (LOX IMVI [12]): 63%
Growth (786-0 [13]): 43%
IC50 (LoVo [14]): 0.22 µM
Growth (OVCAR-4 [15]): 70%
Growth (786-0 [16]): -82%
IC50 (LoVo [17]): 0.17 µM
IC50 (LoVo [18]): 0.08 µM
Growth (DU-145 [19]): 71%
Growth (SNB-19 [20]): -1%
Growth (HCT-15 [21]): 85%
Growth (MCF7 [22]): 60%
IC50 (LoVo [23]): 0.011 µM
Growth (LOX IMVI [24]): -48%
Growth (NCI-H460 [25]): 71%
Growth [26]: 84%
Growth (SNB-19 [27]): -72%
Growth (NCI-H460 [28]): -23%
Growth (SNB-19 [29]): 65%
Growth (LOX IMVI [30]): -79%
Growth [31]: -66%
